Consider five molecules from ChEMBL document CHEMBL1127082, “3,4-Dihydroxychalcones as potent 5-lipoxygenase and cyclooxygenase inhibitors” (J Med Chem, 1993).

For assay [1], the target named is Cyclooxygenase (Homo sapiens) (UniProt P35354+P23219). As to the kind of experiment: Inhibition of Prostaglandin G/H synthase activity in sheep seminal vesicle was determined 10E-4 […]. The settings on record: Ovis aries, target entry is the homologue from another species. Format: tissue-based.
The nature of assay [2]: Inhibition of Prostaglandin G/H synthase activity in sheep seminal vesicle was determined. Format: tissue-based, Ovis aries. In short, it runs like this: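 Sheep seminal vesicle microsomes (32 μg protein) were incubated with [14C]arachidonic acid (0.1 μCi/mL) in pH 7.4 phosphate buffer containing glutathione, epinephrine and EDTA for 10 min at 37 °C. Substrate was removed by two hexane/EtOAc extractions, and aqueous-phase radioactivity was counted by scintillation.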

Assay [3] addresses T1, Polyunsaturated fatty acid 5-lipoxygenase (Rattus norvegicus) (UniProt P12527).
T1 sequence (whole entry): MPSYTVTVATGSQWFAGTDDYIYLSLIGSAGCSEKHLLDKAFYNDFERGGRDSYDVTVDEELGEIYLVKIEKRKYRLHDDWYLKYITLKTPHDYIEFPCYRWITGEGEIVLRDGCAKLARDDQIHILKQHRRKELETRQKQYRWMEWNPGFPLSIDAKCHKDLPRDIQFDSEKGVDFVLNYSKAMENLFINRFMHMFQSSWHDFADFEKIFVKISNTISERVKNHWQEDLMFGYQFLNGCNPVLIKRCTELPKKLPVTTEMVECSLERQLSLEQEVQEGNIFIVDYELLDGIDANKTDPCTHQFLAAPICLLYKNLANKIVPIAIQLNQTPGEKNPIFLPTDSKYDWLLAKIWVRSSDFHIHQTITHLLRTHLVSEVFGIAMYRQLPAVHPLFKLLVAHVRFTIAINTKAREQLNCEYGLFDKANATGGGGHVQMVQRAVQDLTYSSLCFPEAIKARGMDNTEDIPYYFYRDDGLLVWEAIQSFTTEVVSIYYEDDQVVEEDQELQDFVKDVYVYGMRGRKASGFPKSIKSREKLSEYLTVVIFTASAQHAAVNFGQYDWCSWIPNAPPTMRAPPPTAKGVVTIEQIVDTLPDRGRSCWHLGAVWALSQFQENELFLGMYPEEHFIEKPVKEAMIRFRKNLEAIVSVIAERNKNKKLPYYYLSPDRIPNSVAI
As to the kind of experiment: In vitro inhibition against 5-lipoxygenase in RBL-1 cells was determined at 10e-4 M. The class given is cell-based. In short, it runs like this: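 RBL-1 cells grown in RPMI-1640 with 10% heat-inactivated newborn calf serum at 37 °C in 5% CO2, harvested in growth phase, suspended in 50 mM phosphate buffer pH 7.4 (0.25 M sucrose, 1 mM EDTA, 2 mM glutathione) and stored at -70 °C. Homogenate (5 × 10⁶ cells), 2 mM CaCl2 and 0.66 mM arachidonic acid incubated 3 min at 37 °C. MeOH stop, 5-HETE by HPLC at 235 nm. Percent inhibition versus control at 10⁻⁴ M, mean of two determinations.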

Assay [4] addresses Prostaglandin G/H synthase 1 (Ovis aries) (UniProt P05979). As to the kind of experiment: Inhibition of Prostaglandin G/H synthase activity in sheep seminal vesicle was determined. Further details: concentration or dose not given beside the values. The conditions noted are these: concentration not given here.
Assay [5] deals with T1, Polyunsaturated fatty acid 5-lipoxygenase (Rattus norvegicus). Put plainly: In vitro inhibition against 5-lipoxygenase in RBL-1 cells was determinedb at 100 uM. Format: cell-based. In a few lines:
(§1)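 Single-concentration test at 100 μM, given as percent inhibition versus control, average of two determinations. RBL-1 cell homogenate (5 × 10⁶ cells) with 2 mM CaCl2 and 0.66 mM arachidonic acid, pH 7.4 phosphate buffer, 3 min at 37 °C. 5-HETE was measured by HPLC absorbance at 235 nm.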

The species named for assay [6] is Rattus norvegicus. Put plainly: Inhibition of lipid peroxidation in rat liver microsomes at 1 uM. Format: functional. For orientation: Liver microsomes are a subcellular fraction often used to study metabolism.
Assay [7] deals with T1, Polyunsaturated fatty acid 5-lipoxygenase (Rattus norvegicus). Put plainly: In vitro inhibition against 5-lipoxygenase in RBL-1 cells was determined at 100 uM. The class given is cell-based. In short, it runs like this: as §1
In assay [8] the target is Prostaglandin G/H synthase 1 (Ovis aries) (UniProt P05979). As to the kind of experiment: Inhibition of Prostaglandin G/H synthase activity in sheep seminal vesicle was determined 100 uM.
Prostaglandin G/H synthase 1 (Ovis aries), sequence (P05979 whole entry, looked up): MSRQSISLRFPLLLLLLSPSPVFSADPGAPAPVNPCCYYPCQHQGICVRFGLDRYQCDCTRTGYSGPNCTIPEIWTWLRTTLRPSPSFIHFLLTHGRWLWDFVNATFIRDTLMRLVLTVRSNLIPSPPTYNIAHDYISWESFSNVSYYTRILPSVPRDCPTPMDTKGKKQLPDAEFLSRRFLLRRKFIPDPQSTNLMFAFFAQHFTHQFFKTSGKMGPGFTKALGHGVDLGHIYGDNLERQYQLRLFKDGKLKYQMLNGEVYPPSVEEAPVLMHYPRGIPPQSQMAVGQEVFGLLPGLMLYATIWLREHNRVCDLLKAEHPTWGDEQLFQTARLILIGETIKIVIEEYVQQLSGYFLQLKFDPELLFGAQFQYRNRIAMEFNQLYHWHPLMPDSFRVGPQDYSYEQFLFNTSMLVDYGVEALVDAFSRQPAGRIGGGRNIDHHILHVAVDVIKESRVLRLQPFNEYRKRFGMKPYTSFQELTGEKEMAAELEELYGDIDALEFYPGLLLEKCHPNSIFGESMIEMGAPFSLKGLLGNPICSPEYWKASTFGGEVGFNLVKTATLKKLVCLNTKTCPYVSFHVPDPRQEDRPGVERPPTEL

Take `O=c1c(O)c(-c2ccc(O)c(O)c2)oc2cc(O)cc(O)c12`: the inhibition in assay [1] came out at 13%.
In the case of `CN1C(C(=O)Nc2ccccn2)=C(O)c2ccccc2S1(=O)=O` [PIROXICAM], in assay [2], half-maximal inhibition (IC50) required 460 µM. Moreover, in assay [3], the inhibition amounted to 19%.
For `O=C(O)c1ccccc1Nc1cccc(C(F)(F)F)c1` [FLUFENAMIC ACID] the same measures were 19 µM and -0.1%.
On to `COc1ccc(/C=C/C(=O)c2ccccc2O)cc1O`, for which the inhibition in assay [4] is 8.6%; in assay [5], -4.5%; in assay [6] it was 11%.
Regarding `O=C(/C=C/c1ccccc1)c1ccccc1O`, the inhibition came to 19% in assay [7], 6% in assay [6] and 13% in assay [8].

By inhibition is commonly meant the relative decrease from the control value, in per cent. In general, IC50 refers to the concentration that inhibits the measured activity by half.
